Results: ChEMBL document CHEMBL1149780, “Unsaturated fluoro-ketopyranosyl nucleosides: synthesis and biological evaluation of 3-fluoro-4-keto-beta-d-glucopyranosyl derivatives of N(4)-benzoyl cytosine and N(6)-benzoyl adenine” (Eur J Med Chem, 2008)

Legend:
[1] = tested on: Rotavirus; assay: Antiviral activity against gastrointestinal rotavirus in human Caco-2 cells assessed as inhibition of infectivity following virus attachment; assay type: functional, organism-based
Outline: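 Caco-2 monolayers washed, exposed to rotavirus RF strain (1.5 TCID50/mL, 100 µL/well) for 1 h at 37 °C, 5% CO2; unbound virus washed off, then 3-fold serial compound dilutions added (top 0.5 mg/mL; DMSO below 0.1%).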

[2] = tested on: H4; assay: Tumor selectivity index, CC50 for human H4 cells to CC50 for human Caco-2 cells; assay type: functional
[3] = Cytotoxicity against human melanoma cells after 72 hrs; assay type: functional; conditions: Melanoma cell
Outline: (§1)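 Caco-2, H4 (normal intestinal), MCF-7 and skin melanoma cells seeded at 6 × 10^6 cells per plate, given 3-fold serial dilutions (top 0.5 mg/mL; DMSO below 0.1%), 37 °C, 72 h.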

[4] = tested on: H4; assay: Tumor selectivity index, CC50 for human H4 cells to CC50 for human melanoma cells; assay type: functional
[5] = tested on: MCF7; assay: Tumor selectivity index, CC50 for human H4 cells to CC50 for human MCF7 cells; assay type: functional
[6] = Ratio of CC50 for Caco-2 cells to IC50 for rotavirus infected human Caco2 cells assessed as inhibition of infectivity following virus attachment
[7] = tested on: H4; assay: Cytotoxicity against human H4 cells after 72 hrs; assay type: functional; conditions: H4, 72 h; outline: as §1
[8] = tested on: MCF7; assay: Cytotoxicity against human MCF7 cells after 72 hrs; assay type: functional; conditions: MCF7, 72 h; outline: as §1
[9] = tested on: Caco-2; assay: Cytotoxicity against human Caco-2 cells after 72 hrs; assay type: functional; conditions: Caco-2, 72 h; outline: as §1
[10] = tested on: Caco-2; assay: Growth inhibition of human Caco-2 cells; assay type: functional, cell-based
Outline: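 Colony-formation assay: Caco-2 seeded at 10 cells/well in DMEM-10% FBS, given 3-fold dilutions (top 0.5 mg/mL), incubated 10 days at 37 °C. Colonies counted; colony number in treated (n = 2) vs control wells (n = 24) as %; IC50 from concentration-effect curve.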

Structure (SMILES) | IC50 [1] [µM] | Ratio [2] | CC50 [3] [µM] | Ratio [4] | Ratio [5] | Ratio CC50/IC50 [6] | CC50 [7] [µM] | CC50 [8] [µM] | CC50 [9] [µM] | IC50 [10] [µM]
O=C(Nc1ncnc2ncn([C@H]3C=C(F)C(=O)[C@@H](COC(c4ccccc4)(c4ccccc4)c4ccccc4)O3)c12)c1ccccc1 | 799 | 25 | 9.5 | 84.1 | 84.1 | 0.04 | 799 | 9.5 | 31.9 | 1.1
Cc1cn([C@H]2C[C@H](N=[N+]=[N-])[C@@H](CO)O2)c(=O)[nH]c1=O [ZIDOVUDINE] |  |  |  |  |  | 2.5 |  |  | 56.1 | 
O=c1[nH]cc(F)c(=O)[nH]1 [FLUOROURACIL] |  | 10 |  | 83.4 | 5 |  |  |  |  | 
